Source: ChEMBL document CHEMBL1157263, “Cytotoxic diacetylenic spiroketal enol ethers from Plagius flosculosus” (J Nat Prod, 2006)

Tests used:
Format in all cases: functional, cell-based
HL-60 [1] = assay: Cytotoxicity against human HL60 after 20 hrs by WST1 assay; settings: HL-60, 20 h
Outline: (§1)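 WST-1 cell viability read-out after 2.5, 20 and 72 h exposure; compounds tested over 0.5 to 80 µM. Cells: CD4+ Jurkat T-cells (ATCC TIB-152), Bcl-2-transfected Jurkat, and HL-60 (ATCC CCL-240). Maximal standard deviation 10% (absolute).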

Jurkat [2] = assay: Cytotoxicity against human Jurkat T cells after 20 hrs by WST1 assay; outline: as §1
Jurkat [3] = assay: Cytotoxicity against human Jurkat T cells overexpressing Bcl2 after 20 hrs by WST1 assay; outline: as §1
HL-60 [4] = assay: Induction of apoptosis in human HL60 cells by FACS
Outline: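 HL-60 cells (10^6 per sample) exposed 24 h, washed in cold PBS with 1% bovine calf serum and spun at 200g, 4 °C. Staining with annexin V-FITC (2 µg/mL) in HEPES binding buffer, pH 7.4, 10 min on ice in the dark, then 1 µg PI per tube. Flow cytometry within 20 min; annexin V-FITC-positive cells in the gated population scored apoptotic. Taxol 500 nM positive control, untreated negative control.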

SMILES | IC50 (HL-60 [1]) | IC50 (Jurkat [2]) | IC50 (Jurkat [3]) | Activity (HL-60 [4])
CC#CC#C/C=C1\C=CC2(CCC(OC)O2)O1 (racemic) [FLOSCULIN B] | 18.3 µM | 15.2 µM | 19.2 µM | –
CC#CC#C/C=C1/C=CC2(CCC(OC)O2)O1 (racemic) [FLOSCULIN C] | 16.7 µM | 10.8 µM | 16.9 µM | –
CC#CC#C/C=C1/C=C[C@]2(OC=CC2OC(C)=O)O1 (stereo partly drawn) | 4.2 µM | 4.1 µM | 5.2 µM | Dose-dependent effect
CC#CC#C/C=C1/C=C[C@@]2(CC=CO2)O1 | 5.6 µM | 3.8 µM | 7.2 µM | –
CC#CC#C/C=C1/O[C@@]2(OC=C[C@H]2OC(C)=O)[C@@H](O)[C@@H]1Cl [FLOSCULIN A] | 18.9 µM | 13.2 µM | 19.1 µM | –
CC#CC#C/C=C1\C=C[C@@]2(CCCO2)O1 | 16.2 µM | 11.2 µM | 14.1 µM | –
C=C1C(=O)O[C@@H]2C[C@@H](C)[C@@H]3C=CC(=O)[C@@]3(C)[C@@H](O)[C@H]12 [HELENALIN] | 0.7 µM | 0.46 µM | – | –
CC#CC#C/C=C1\C=C[C@]2(OC=CC2OC(C)=O)O1 (stereo partly drawn) | 4 µM | 6.4 µM | 6.9 µM | Dose-dependent effect
CC#CC#C/C=C1\C=C[C@@]2(CC=CO2)O1 | 6.1 µM | 4.7 µM | 8.4 µM | –
